The values that follow come from ChEMBL document CHEMBL5149984, “Discovery of HN37 as a Potent and Chemically Stable Antiepileptic Drug Candidate” (J Med Chem, 2021).

Series [1] is described as follows: Toxicity in C57BL/6 mouse assessed as sedative effect at 80 mg/kg. In kind it is organism-based. The settings on record: in vivo.
A short description of series [2]: Neurotoxicity in po dosed Kunming mouse assessed as motor impairment after 1 hr by rotarod test. The series is classed as toxicity, organism-based. Conditions: in vivo. In a few lines: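 Male KM mice dosed intragastrically with compound freshly suspended in 0.5% CMC-Na. Rotarod performance scored 1 h after dosing as the fraction of animals showing motor impairment. Fisher's exact test versus vehicle; TD50 from nonlinear dose−response fit.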

In series [3] the target is T1, Potassium voltage-gated channel subfamily KQT member 1 (Homo sapiens, UniProt P51787).
T1 sequence (P51787 whole entry): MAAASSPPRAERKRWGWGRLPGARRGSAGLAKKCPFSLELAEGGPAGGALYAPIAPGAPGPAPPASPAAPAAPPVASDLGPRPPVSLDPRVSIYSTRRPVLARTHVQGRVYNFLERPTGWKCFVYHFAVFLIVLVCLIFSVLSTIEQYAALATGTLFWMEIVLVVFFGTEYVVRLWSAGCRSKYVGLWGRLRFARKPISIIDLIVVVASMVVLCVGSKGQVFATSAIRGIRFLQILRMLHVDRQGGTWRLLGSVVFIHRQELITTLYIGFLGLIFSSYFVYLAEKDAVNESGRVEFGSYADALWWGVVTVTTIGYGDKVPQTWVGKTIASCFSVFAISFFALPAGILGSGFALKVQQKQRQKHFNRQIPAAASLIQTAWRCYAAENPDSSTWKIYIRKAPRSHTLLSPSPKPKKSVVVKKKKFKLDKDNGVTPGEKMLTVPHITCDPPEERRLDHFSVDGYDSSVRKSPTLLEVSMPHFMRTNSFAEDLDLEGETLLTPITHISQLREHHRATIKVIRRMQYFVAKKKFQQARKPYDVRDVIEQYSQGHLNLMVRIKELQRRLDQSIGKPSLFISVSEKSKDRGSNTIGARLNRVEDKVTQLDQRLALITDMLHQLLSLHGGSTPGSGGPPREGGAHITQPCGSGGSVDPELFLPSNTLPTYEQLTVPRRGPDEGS
Nature of the series: Agonist activity at human KCNQ1 channel expressed in CHO cells assessed as amplitude change of outward current at 10 uM by patch clamp method. The series is classed as cell-based. In a few lines: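 Whole-cell patch clamp at room temperature on CHO cells (DMEM/F12, 10% FBS) transiently co-transfected with EGFP and hKCNQ1, rKCNQ2, rKCNQ3 A278T, hKCNQ4 or hKCNQ5; KCNQ2/3 at 1:1 cDNA ratio. Pipette solution 145 mM KCl, 5 mM MgATP, pH 7.3; bath 140 mM NaCl, 5 mM KCl, pH 7.4, under perfusion. V1/2 from Boltzmann fits; I/I0 is current amplitude with versus without compound; n = 4−6.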
In general terms: The patch-clamp technique gives a direct electrical read-out from membranes.

In a further series the target is CYP2C8 (Homo sapiens, UniProt P10632). Nature of the series: Inhibition of human liver microsome CYP2C8 at 0.10 to 50 uM preincubated with NADPH for 0.5 hrs followed by substrate addition by LC-MS/MS method relative to control. In kind it is ADME. Conditions: liver microsomes, dose 0.1-50 µM. A general note: Liver microsomes are a subcellular fraction often used to study metabolism.
Sequence of CYP2C8 (P10632 whole entry): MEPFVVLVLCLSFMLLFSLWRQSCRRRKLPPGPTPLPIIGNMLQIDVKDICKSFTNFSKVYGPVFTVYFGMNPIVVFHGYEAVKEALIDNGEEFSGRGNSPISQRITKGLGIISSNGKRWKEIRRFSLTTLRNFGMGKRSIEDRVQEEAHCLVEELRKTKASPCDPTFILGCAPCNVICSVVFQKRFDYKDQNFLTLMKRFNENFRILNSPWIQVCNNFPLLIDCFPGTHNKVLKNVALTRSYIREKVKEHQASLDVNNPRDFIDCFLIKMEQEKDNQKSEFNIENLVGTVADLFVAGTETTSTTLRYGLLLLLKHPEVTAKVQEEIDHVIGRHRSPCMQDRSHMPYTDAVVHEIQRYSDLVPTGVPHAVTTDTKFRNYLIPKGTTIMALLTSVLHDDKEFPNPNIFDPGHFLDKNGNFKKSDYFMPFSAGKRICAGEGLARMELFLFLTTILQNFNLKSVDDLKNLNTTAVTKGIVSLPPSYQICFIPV

Series [4] can be described thus: AUC(0 to t) in Sprague-Dawley rat blood at 6 mg/kg, po measured upto 24 hrs by LC-MS/MS method. Details: time < 24 hrs, dose 6 mg/kg, route po. The series is classed as ADME, organism-based. In a few lines:
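Separate experiment in male SD rats given 6 mg/kg orally; blood and brain concentrations measured concurrently. Samples extracted with acetonitrile (brain homogenized in 10 volumes acetonitrile and sonicated) and analysed by LC−MS/MS; AUC0−t by trapezoidal method.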

The target of another series is CYP2B6 (Homo sapiens, UniProt P20813). Nature of the series: Inhibition of human liver microsome CYP2B6 at 0.10 to 50 uM preincubated with NADPH for 0.5 hrs followed by substrate addition by LC-MS/MS method relative to control. The series is classed as ADME. The settings on record: liver microsomes, dose 0.1-50 µM.
Sequence of CYP2B6 (P20813 whole entry): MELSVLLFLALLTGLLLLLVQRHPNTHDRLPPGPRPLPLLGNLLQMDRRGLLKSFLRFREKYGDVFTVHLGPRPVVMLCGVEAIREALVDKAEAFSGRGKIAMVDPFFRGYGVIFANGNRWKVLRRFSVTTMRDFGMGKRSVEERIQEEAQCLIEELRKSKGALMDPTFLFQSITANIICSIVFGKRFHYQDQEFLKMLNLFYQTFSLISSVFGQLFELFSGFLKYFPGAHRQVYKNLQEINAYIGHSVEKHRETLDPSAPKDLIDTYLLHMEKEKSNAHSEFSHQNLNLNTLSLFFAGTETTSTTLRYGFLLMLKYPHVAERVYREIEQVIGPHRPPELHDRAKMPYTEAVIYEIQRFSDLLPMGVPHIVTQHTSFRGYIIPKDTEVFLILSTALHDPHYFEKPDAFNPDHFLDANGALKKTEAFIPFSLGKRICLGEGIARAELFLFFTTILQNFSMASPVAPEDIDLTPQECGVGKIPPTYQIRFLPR
In the next series the target is CYP1A2 (Homo sapiens, UniProt P05177). Nature of the series: Ratio of IC50 for human liver microsome CYP1A2 in absence of NADPH to IC50 for human liver microsome CYP1A2 in presence of NADPH. Conditions: liver microsomes, read-out: Ratio IC50.
Sequence of CYP1A2 (P05177 whole entry): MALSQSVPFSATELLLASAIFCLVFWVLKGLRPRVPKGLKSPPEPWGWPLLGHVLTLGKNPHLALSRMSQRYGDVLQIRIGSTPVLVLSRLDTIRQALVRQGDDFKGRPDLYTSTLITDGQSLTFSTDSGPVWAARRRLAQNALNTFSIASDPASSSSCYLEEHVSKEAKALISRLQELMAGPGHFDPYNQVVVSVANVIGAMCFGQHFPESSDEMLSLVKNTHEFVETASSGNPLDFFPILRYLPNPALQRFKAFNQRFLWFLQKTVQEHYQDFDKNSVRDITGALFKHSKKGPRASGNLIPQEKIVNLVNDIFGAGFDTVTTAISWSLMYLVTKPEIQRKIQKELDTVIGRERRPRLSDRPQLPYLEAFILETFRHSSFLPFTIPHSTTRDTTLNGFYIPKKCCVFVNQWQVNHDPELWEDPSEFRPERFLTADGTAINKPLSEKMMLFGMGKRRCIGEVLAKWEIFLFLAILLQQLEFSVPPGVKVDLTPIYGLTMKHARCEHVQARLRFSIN
Series [5] is described as follows: Tmax in Sprague-Dawley rat blood at 6 mg/kg, po measured upto 24 hrs by LC-MS/MS method. The series is classed as ADME, organism-based. In a few lines: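 Male SD rats (180–220 g) dosed orally at 2, 6 and 20 mg/kg, handled like the mice: fasting, 5% DMSO/5% Tween 80/saline vehicle, acetonitrile extraction, LC-MS/MS of plasma. In a separate set at 6 mg/kg p.o., blood and brain were sampled together.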

A short description of series [6]: AUC(0 to t) in Sprague-Dawley rat at 20 mg/kg, po measured upto 24 hrs by LC-MS/MS method. The series is classed as ADME, organism-based. Details: dose 20 mg/kg, time < 24 hrs, route po. Conditions: in vivo. An outline of the steps: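 Male SD rats (180−220 g) dosed orally at 2, 6 or 20 mg/kg in escalating fashion, handled as in the mouse study: 12 h fast, acetonitrile extraction of plasma, LC−MS/MS quantification. AUC0−t by trapezoidal method to the last measurable concentration.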

The nature of series [7]: Clearance in Kunming mouse plasma at 2 mg/kg, iv measured upto 24 hrs by LC-MS/MS method. In kind it is ADME, organism-based. In a few lines:
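Male KM mice fasted 12 h before and 2 h after iv dosing at 2 mg/kg (oral formulation of 5% DMSO/5% Tween 80/saline diluted with saline containing 1% Tween 80); n = 3 per time point. Blood from the retro-orbital venous plexus at 0.083–24 h; plasma extracted with acetonitrile plus internal standard and analysed by LC−MS/MS.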

Series [8] in a line: Volume of distribution at steady state in Kunming mouse plasma at 2 mg/kg, iv measured upto 24 hrs by LC-MS/MS method. In kind it is ADME, organism-based. Conditions: in vivo. In a few lines: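 Male KM mice (18–24 g), fasted 12 h before and 2 h after dosing, n = 3 per time point. Oral dose in 5% DMSO/5% Tween 80/90% saline; i.v. dose is that formulation diluted in saline with 1% Tween 80. Blood sampled 0.25–24 h after oral dosing, 0.083–24 h after i.v.; whole brain taken after oral dosing. Acetonitrile extraction with internal standard, LC-MS/MS.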

The nature of series [9]: Ratio of drug concentration in Kunming mouse brain to plasma by rotarod test.
A short description of series [10]: AUC(0 to t) in Kunming mouse brain at 5 mg/kg, po measured upto 24 hrs by LC-MS/MS method. In kind it is ADME, organism-based. Details: dose 5 mg/kg, time < 24 hrs, route po. In a few lines: (§1)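 KM male mice (18−24 g), fasted 12 h before and 2 h after dosing. HN37 given orally at 5 mg/kg in 5% DMSO/5% Tween 80/90% saline, or iv at 2 mg/kg after dilution in saline with 1% Tween 80; n = 3 per time point. Blood sampled 0.25–24 h (from 0.083 h after iv); whole brain taken after oral dosing. Plasma and brain extracted with acetonitrile, quantified by LC−MS/MS; AUC0−t by trapezoidal method.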

The nature of series [11]: AUC(0 to t) in Kunming mouse plasma at 5 mg/kg, po measured upto 24 hrs by LC-MS/MS method. The series is classed as ADME, organism-based. Details: dose 5 mg/kg, time < 24 hrs, route po. An outline of the steps:
as §1

Series [12] is described as follows: Ratio of AUC(0 to t) in Sprague-Dawley rat brain to plasma at 6 mg/kg, po measured upto 24 hrs by LC-MS/MS method. In kind it is ADME, organism-based. Conditions: brain and plasma. In a few lines:
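Male SD rats (180−220 g) given single oral doses of 2, 6 and 20 mg/kg; handled as in the mouse PK study (fasted 12 h before and 2 h after dosing, 5% DMSO/5% Tween 80/90% saline formulation). In a separate 6 mg/kg p.o. set, blood and brain were sampled together. Plasma and brain levels by LC−MS/MS.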

Regarding `CCOC(=O)Nc1ccc(NCc2ccc(F)cc2)cc1N` [EZOGABINE], the Activity entry in series [1] was “Toxic”; in series [2] (po, 1 h, DDE = dose-dependent effect) it was “Dde”; in [3], 1.01. Moreover, in [2] (Kunming), the TD50 (in general, the 50% point of the dose-response relation for the toxic effect studied) at 1 h amounted to 188 mg/kg.
As for `C#CCN(Cc1ccc(F)cc1)c1cc(C)c(NC(=O)OC)c(C)c1`, the inhibition at 0.5 h, up to 50 µM against CYP2C8 and at CYP2B6 was less than 25% in each case. Besides, the exposure AUC(0-t) (as a rule, the area under the concentration-time curve up to a stated or last time point) at 24 h was found to be 0.533 µg·h/mL in [4], 1.92 µg·h/mL in series [6], 0.716 µg·h/mL in series [10] and 0.321 µg·h/mL in [11]. In addition, on CYP1A2, the IC50 shift was greater than 1.5. In series [5], the Tmax (as a rule, the time from dosing to the highest level) came out at 15 min. Also, the clearance (in general, the rate of elimination divided by the concentration) in series [7] is 3.68 L/h/kg. In series [8], the distribution volume (Vdss) – broadly, a proportionality between amount in the body and measured concentration, not a real space – was found to be 2.89 L/kg. The Kp (as a rule, the ratio of the level in a tissue or fluid to that in plasma or blood) in series [9] is 1.9. In series [12], the Kp at 24 h amounted to 2.86.
